Assay results as given in ChEMBL document CHEMBL3124843, “Synthesis, cytostatic, antimicrobial, and anti-HCV activity of 6-substituted 7-(het)aryl-7-deazapurine ribonucleosides” (J Med Chem, 2014).
pEC50, pIC50: −log10 of the molar value. Calls of active or inactive are those of the source. No rule for the calls is given here.

Tests used:
Candida albicans = assay: Antifungal activity against Candida albicans after 48 hrs; format: functional, organism-based
Pichia kudriavzevii = assay: Antifungal activity against Candida crusei after 48 hrs; format: functional, organism-based
CCRF-CEM = assay: Cytostatic activity against human CCRF-CEM cells after 72 hrs by MTT assay; format: functional, cell-based
Method in brief: (§1)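 IC50 is the concentration that cuts cell growth by 50%, read by quantitative metabolic MTT staining after a 3-day treatment. The resistant sublines were made by raising the concentration of the cytotoxic drug step by step. CEM-DNR-bulk (daunorubicin-selected) stably overexpresses mrp-1. K562-TAX (paclitaxel-selected) expresses only mdr-1. HCT116p53−/− carries null p53 alleles. BJ and MRC-5 are nonmalignant fibroblasts.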

HepG2 = assay: Antiproliferative activity against human HepG2 cells after 72 hrs by XTT assay; format: functional, cell-based; details: HepG2, 72 h
Candida tropicalis = assay: Antifungal activity against Candida tropicalis after 48 hrs; format: functional, organism-based
K562 [1] = assay: Cytostatic activity against human K562 cells after 72 hrs by MTT assay; format: functional, cell-based; details: K562, 72 h; method in brief: as §1
K562 [2] = assay: Cytostatic activity against paclitaxel-resistant human K562 cells after 72 hrs by MTT assay; format: functional, cell-based; details: K562, 72 h; method in brief: as §1
Enterococcus faecalis = assay: Antibacterial activity against Enterococcus faecalis CCM 4224 after 24 hrs; format: functional, organism-based
[3] = Cytostatic activity against human CEM-DNR-bulk cells after 72 hrs by MTT assay; format: functional, cell-based; method in brief: as §1
A549 = assay: Cytostatic activity against human A549 cells after 72 hrs by MTT assay; format: functional, cell-based; details: A549, 72 h; method in brief: as §1
[4] = Antiproliferative activity against human HeLaS3 cells after 72 hrs by XTT assay; format: functional, cell-based; details: HeLa S3, 72 h
Method in brief: (§2)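 Antiproliferative test on HL-60 promyelocytic leukemia and HeLa S3 cervical carcinoma cells growing in liquid suspension.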

Candida parapsilosis = assay: Antifungal activity against Candida parapsilosis after 48 hrs; format: functional, organism-based
Escherichia coli [5] = assay: Antibacterial activity against multi-resistant Escherichia coli C/16702 after 24 hrs; format: functional, organism-based
Staphylococcus aureus [6] = assay: Antibacterial activity against Staphylococcus aureus CCM 3953 after 24 hrs; format: functional, organism-based
Hepatitis C virus [7] = assay: Antiviral activity against Hepatitis C virus subtype 2a infected in human HuH7 cells; format: functional, organism-based, Hepacivirus hominis; details: genotype 2a, Huh-7
Hepatitis C virus [8] = assay: Antiviral activity against Hepatitis C virus subtype 1b infected in human HuH7 cells; format: functional, organism-based, Hepacivirus hominis; details: genotype 1b, Huh-7
HCT-116 [9] = assay: Cytostatic activity against human HCT116 cells after 72 hrs by MTT assay; format: functional, cell-based; details: HCT-116, 72 h; method in brief: as §1
[10] = Cytotoxicity against human HuH7 cells infected with Hepatitis C virus subtype 2a; format: cell-based, Huh-7
HL-60 = assay: Antiproliferative activity against human HL60 cells after 72 hrs by XTT assay; format: functional, cell-based; details: HL-60, 72 h; method in brief: as §2
Escherichia coli [11] = assay: Antibacterial activity against Escherichia coli CCM 3954 after 24 hrs; format: functional, organism-based
BJ = assay: Cytostatic activity against human BJ cells after 72 hrs by MTT assay; format: ADME, cell-based; method in brief: as §1
[12] = Cytotoxicity against human HuH7 cells infected with Hepatitis C virus subtype 1b; format: cell-based, Huh-7
[13] = test system: Staphylococcus haemolyticus; assay: Antibacterial activity against methicillin-resistant Staphylococcus haemolyticus A/16568 after 24 hrs; format: functional, organism-based
MRC5 = assay: Cytostatic activity against human MRC5 cells after 72 hrs by MTT assay; format: ADME, cell-based; details: MRC5, 72 h; method in brief: as §1
Pseudomonas aeruginosa [14] = assay: Antibacterial activity against Pseudomonas aeruginosa CCM 3955 after 24 hrs; format: functional, organism-based
HCT-116 [15] = assay: Cytostatic activity against p53-deficient human HCT116 cells after 72 hrs by MTT assay; format: functional, cell-based; details: HCT-116, 72 h; method in brief: as §1
Pseudomonas aeruginosa [16] = assay: Antibacterial activity against multi-resistant Pseudomonas aeruginosa A/16575 after 24 hrs; format: functional, organism-based
Staphylococcus aureus [17] = assay: Antibacterial activity against methicillin-resistant Staphylococcus aureus MRSA 4591 after 24 hrs; format: functional, organism-based

Compound	Activity (Candida albicans)	Activity (Pichia kudriavzevii)	pIC50 (CCRF-CEM)	pIC50 (HepG2)	Activity (Candida tropicalis)	pIC50 (K562 [1])	pIC50 (K562 [2])	Activity (Enterococcus faecalis)	pIC50 [3]	pIC50 (A549)	pIC50 [4]	Activity (Candida parapsilosis)	Activity (Escherichia coli [5])	Activity (Staphylococcus aureus [6])	pEC50 (Hepatitis C virus [7])	pEC50 (Hepatitis C virus [8])	pIC50 (HCT-116 [9])	CC50 [10]	pIC50 (HL-60)	Activity (Escherichia coli [11])	further results
COc1nc(N)nc2c1c(-c1ccccc1)cn2[C@@H]1O[C@H](CO)[C@@H](O)[C@H]1O	inactive	inactive	< 4.70	< 4.70	inactive	< 4.70	< 4.70	inactive	< 4.70	< 4.70	< 4.70	inactive	inactive	inactive	< 4.36	< 4.36	< 4.70	> 44 µM	< 4.70	inactive	pIC50 (BJ): < 4.00; CC50 [12]: > 44 µM; Activity [13]: inactive; pIC50 (MRC5): < 4.00; Activity (Pseudomonas aeruginosa [14]): inactive; pIC50 (HCT-116 [15]): < 4.70; Activity (Pseudomonas aeruginosa [16]): inactive; Activity (Staphylococcus aureus [17]): inactive
O=c1[nH]cnc2c1c(-c1cc3ccccc3o1)cn2[C@@H]1O[C@H](CO)[C@@H](O)[C@H]1O	inactive	inactive	< 4.70	< 4.70	inactive	< 4.70	< 4.70	inactive	< 4.70	< 4.70	< 4.70	inactive	inactive	inactive	4.76	5.14	< 4.70	> 44 µM	< 4.70	inactive	pIC50 (BJ): 4.20; CC50 [12]: > 44 µM; Activity [13]: inactive; pIC50 (MRC5): < 4.00; Activity (Pseudomonas aeruginosa [14]): inactive; pIC50 (HCT-116 [15]): < 4.70; Activity (Pseudomonas aeruginosa [16]): inactive; Activity (Staphylococcus aureus [17]): inactive
CNc1ncnc2c1c(-c1ccoc1)cn2[C@@H]1O[C@H](CO)[C@@H](O)[C@H]1O	inactive	inactive	< 4.70	< 4.70	inactive	< 4.70	< 4.70	inactive	< 4.70	< 4.70	< 4.70	inactive	inactive	inactive	< 4.36	4.44	< 4.70	> 44 µM	< 4.82	inactive	pIC50 (BJ): 4.02; CC50 [12]: > 44 µM; Activity [13]: inactive; pIC50 (MRC5): < 4.00; Activity (Pseudomonas aeruginosa [14]): inactive; pIC50 (HCT-116 [15]): < 4.70; Activity (Pseudomonas aeruginosa [16]): inactive; Activity (Staphylococcus aureus [17]): inactive
CNc1ncnc2c1c(-c1ccccc1)cn2[C@@H]1O[C@H](CO)[C@@H](O)[C@H]1O	inactive	inactive	< 4.70	< 4.70	inactive	< 4.70	< 4.70	inactive	< 4.70	< 4.70	< 4.70	inactive	inactive	inactive	< 4.36	< 4.36	< 4.70	> 44 µM	< 4.70	inactive	pIC50 (BJ): < 4.00; CC50 [12]: > 44 µM; Activity [13]: inactive; pIC50 (MRC5): < 4.00; Activity (Pseudomonas aeruginosa [14]): inactive; pIC50 (HCT-116 [15]): < 4.00; Activity (Pseudomonas aeruginosa [16]): inactive; Activity (Staphylococcus aureus [17]): inactive
COc1ncnc2c1c(-c1cc3ccccc3o1)cn2[C@@H]1O[C@H](CO)[C@@H](O)[C@H]1O	inactive	inactive	5.27	< 4.70	inactive	4.68	4.88	inactive	4.97	4.75	5.03	inactive	inactive	inactive	4.99	5.58	4.86	> 44 µM	5.35	inactive	pIC50 (BJ): 4.65; CC50 [12]: > 44 µM; Activity [13]: inactive; pIC50 (MRC5): 4.18; Activity (Pseudomonas aeruginosa [14]): inactive; pIC50 (HCT-116 [15]): 4.84; Activity (Pseudomonas aeruginosa [16]): inactive; Activity (Staphylococcus aureus [17]): inactive
CNc1ncnc2c1c(I)cn2[C@@H]1O[C@H](CO)[C@@H](O)[C@H]1O	inactive	inactive	< 4.00	< 4.70	inactive	< 4.00	< 4.70	inactive	< 4.70	< 4.00	< 4.70	inactive	inactive	inactive	< 4.36	< 4.36	< 4.00	> 44 µM	< 4.70	inactive	pIC50 (BJ): < 4.00; CC50 [12]: > 44 µM; Activity [13]: inactive; pIC50 (MRC5): < 4.00; Activity (Pseudomonas aeruginosa [14]): inactive; pIC50 (HCT-116 [15]): < 4.00; Activity (Pseudomonas aeruginosa [16]): inactive; Activity (Staphylococcus aureus [17]): inactive
